Source: PubChem
PHOSPHO1 inh: inhibitors of human PHOSPHO1 phosphatase. Q8TCT1. hit rate 1.1% among 290,000. recombinant PHOSPHO1, absorbance phosphatase assay. AID 1565. inhibition, % at 13.3 µM; in the data active = inhibition above about 60%
HSF1 inhib: HSF1 inhibition; NIH3T3-HGL HSE-luciferase, MG132-induced, luminescence 8 h; hits give low values; activity change, negative = inhibition, % at 7.5 µM (by protocol); hit rate 0.77% among 300,000;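 active = more than half of replicate wells show activity change below -50%, luminescence cut by over half; inconclusive = some wells, but at most half, below -50%; inactive = no replicate well below -50%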;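 note: luciferase reports HSF-1 transcriptional activity via heat shock element; 0% = median of DMSO wells and -100% = zero luminescence signal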
HSF1 activator: increases HSF-1 driven luciferase reporter signal | NIH3T3-HGL HSF-1 luciferase reporter, MG132, 8 h; 100% = twice DMSO control signal | activation, % at 9 µM | hit rate 1.7% among 300,000 | AID 504408;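 active = mean replicate activation of at least 50% with a set share of replicates each reaching 50%; inconclusive = only one of those two conditions met; inactive = mean below 50% and too few replicates reaching it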;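 note: 0% = median of the neutral control wells and 100% = twice that signal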
CHT inh: inhibitors of human choline transporter CHT | hit rate 0.86% among 310,000 | CHT-expressing cells, membrane potential dye, choline response; hits give low values | B-score at 10 µM;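 active = B-score over 3 SD under the library average, and starting fluorescence ratio not unusually high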;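 note: choline stimulus applied at its EC90 after an EC20 pre-addition; B-score computed on integrated fluorescence ratio after choline addition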
Target sequence (Q9GZV3 whole entry, looked up): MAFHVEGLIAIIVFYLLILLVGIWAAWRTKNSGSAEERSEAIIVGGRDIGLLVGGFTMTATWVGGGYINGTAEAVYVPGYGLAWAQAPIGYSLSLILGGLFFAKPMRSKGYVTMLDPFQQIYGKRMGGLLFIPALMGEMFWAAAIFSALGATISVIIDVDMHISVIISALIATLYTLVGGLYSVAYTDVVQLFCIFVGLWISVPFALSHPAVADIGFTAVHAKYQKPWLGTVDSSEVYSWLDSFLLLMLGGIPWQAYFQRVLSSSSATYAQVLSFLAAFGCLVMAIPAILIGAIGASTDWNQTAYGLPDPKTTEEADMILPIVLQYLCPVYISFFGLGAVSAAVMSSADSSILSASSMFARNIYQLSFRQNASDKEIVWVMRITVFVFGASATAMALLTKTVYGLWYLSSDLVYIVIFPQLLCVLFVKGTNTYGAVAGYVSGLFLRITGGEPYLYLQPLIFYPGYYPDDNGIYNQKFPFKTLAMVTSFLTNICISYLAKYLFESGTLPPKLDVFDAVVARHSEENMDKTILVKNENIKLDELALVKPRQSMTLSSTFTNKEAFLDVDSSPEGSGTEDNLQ
CHT PAM: human CHT allosteric activation. Q9GZV3. CHT-expressing cells, membrane potential dye, choline EC20; hits give high values; LV-AA mutant CHT in HEK293 cells. B-score at 10 µM. hit rate 0.49% among 310,000. AID 488977;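 active = initial fluorescence not abnormally high and integrated response B-score, plate-corrected, over 3 SD above library mean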
Hep lipid drop: hepatic lipid droplet formation modulation | AML12 mouse hepatocytes, oleate lipid droplets, BODIPY imaging | inhibition, % at 6.5 µM | hit rate 0.4% among 240,000;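 active = lipid droplet intensity inhibited by at least 50%, with more than 500 cells counted; inconclusive = wells with under 300 cells, treated as cytotoxic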
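material = mouse AML12 hepatocyte cell line, fixed after treatment | also added = 100 µM oleic acid challenge | doses = compound at 6.5 µM only | schedule = overnight exposure | technique = Image-based BODIPY and DAPI two-channel analysis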
The depositor's hits bear a star. An excerpt weighted towards active compounds, which were near 4.9% of everything screened.

`CCOc1ccc(S(=O)(=O)n2nc(C)cc2C)c2ccccc12` gave PHOSPHO1 inh 10, HSF1 inhib 5, HSF1 activator 16, CHT inh inactive, CHT PAM inactive and Hep lipid drop -28.
For CC1CCC(C(=O)NC(C(=O)N2CCc3ccccc3C2)C(C)C)CC1 (configuration not stated) the results were PHOSPHO1 inh 19, HSF1 inhib -1, HSF1 activator 12, CHT inh inactive, CHT PAM inactive and Hep lipid drop -7.
CCn1c(SCC(N)=O)nc2sc3c(c2c1=O)CCN(C)C3 was read as PHOSPHO1 inh 41, CHT inh inactive, CHT PAM 7.9* and Hep lipid drop -26.
Screening CN1C(C(=O)NCc2cccc(Br)c2)CC2Cn3c(nc4cc5ccccc5cc43)C21 (configuration not stated) returned PHOSPHO1 inh 44, HSF1 inhib 2, HSF1 activator 1, CHT inh inactive, CHT PAM inactive and Hep lipid drop -7.
For COc1ccc(CNC(=O)C2CCN(S(=O)(=O)c3ccc4c(c3)C(C)(C)C(=O)N4C)CC2)cc1 the results were PHOSPHO1 inh 36, HSF1 inhib -84*, HSF1 activator -88, CHT inh inactive, CHT PAM inactive and Hep lipid drop -3.
`COc1ccc(C)cc1S(=O)(=O)N(CC(=O)O)c1ccccc1` gave PHOSPHO1 inh -36, HSF1 inhib 1, HSF1 activator 11, CHT inh inactive, CHT PAM inactive and Hep lipid drop -5.
For Clc1c(-c2nnc3n2CCC3)sc2ccccc12 the results were PHOSPHO1 inh -3, HSF1 inhib 23, HSF1 activator 16, CHT inh inactive, CHT PAM inactive and Hep lipid drop 5.
O=C1C2C3C=CC(C3)C2C(=O)N1/N=C/c1cc(Br)cc([N+](=O)[O-])c1O (configuration not stated) was read as PHOSPHO1 inh -9, HSF1 inhib -2, HSF1 activator 18, CHT inh inactive, CHT PAM inactive and Hep lipid drop 3.
COc1ccc(/C=C/C(=O)C(C(N)=O)=C2SCCS2)cc1 was read as PHOSPHO1 inh -6, HSF1 inhib 14, HSF1 activator 48, CHT inh inactive, CHT PAM inactive and Hep lipid drop 28.
`COCCOc1cc(NC(=O)CS(=O)(=O)CC(=O)N(C)C)c(Cl)cc1Cl` gave PHOSPHO1 inh 28, HSF1 inhib 1, HSF1 activator -14, CHT inh inactive, CHT PAM inactive and Hep lipid drop -11.
CC(=O)c1ccc(NC(=O)C2CCN(S(=O)(=O)c3cccc4cccnc34)CC2)cc1 was read as PHOSPHO1 inh -17, HSF1 inhib -62*, HSF1 activator -69, CHT inh inactive, CHT PAM inactive and Hep lipid drop 7.
N#CC1=C(N)SC(N)=C(C#N)C1c1c(Cl)cccc1Cl was read as PHOSPHO1 inh 82*, HSF1 inhib 18, HSF1 activator inconclusive, CHT inh inactive and CHT PAM inactive.
CCOC(=O)c1c(C)oc2c1c1c(c3ccccc32)OCN(CCCC(=O)O)C1 was read as PHOSPHO1 inh 27, HSF1 inhib 31, HSF1 activator 57*, CHT inh inactive, CHT PAM inactive and Hep lipid drop 4.
`Cc1cc(C(=O)CSc2nc3ccccc3c(=O)[nH]2)c(C)n1CC1CCCO1` (configuration not stated) gave PHOSPHO1 inh 13, HSF1 inhib 22, HSF1 activator 59*, CHT inh inactive, CHT PAM inactive and Hep lipid drop -4.
`CCCC[n+]1ccn(-c2nc3ccccc3nc2[N-]S(=O)(=O)c2cccs2)c1` gave PHOSPHO1 inh 77*, HSF1 inhib -5, HSF1 activator 6, CHT inh inactive, CHT PAM inactive and Hep lipid drop -72.
For O=C1c2ccccc2C(=O)N1CCC(=O)N1CCCc2ccccc21 the results were PHOSPHO1 inh 17, HSF1 inhib 22, HSF1 activator 58*, CHT inh inactive and CHT PAM inactive.
CCOc1ccc(N2C(=O)CS/C2=C(\C(Cl)=C(Cl)Cl)[N+](=O)[O-])cc1 was read as PHOSPHO1 inh 86*, HSF1 inhib -7, HSF1 activator -21, CHT inh inactive, CHT PAM inactive and Hep lipid drop 1.
Cc1ccc(SCc2c(C(=O)N/N=C/c3ccncc3)nnn2-c2nonc2N)cc1 was read as PHOSPHO1 inh 51, HSF1 inhib 2, HSF1 activator -15, CHT inh inactive, CHT PAM inactive and Hep lipid drop 0.
O=C(O)CC1(CC(=O)Nc2ccc(Br)cc2)CCCCC1 was read as PHOSPHO1 inh 47, HSF1 inhib -7, HSF1 activator 0, CHT inh inactive, CHT PAM inactive and Hep lipid drop -9.
Screening Cc1c(Cl)c(C(=O)NC2CCCC2)nn1C returned PHOSPHO1 inh -1, HSF1 inhib 17, HSF1 activator 61*, CHT inh inactive, CHT PAM inactive and Hep lipid drop -8.
CSCC[C@H](NC(=O)N1CCn2c1nc1ccccc12)C(=O)NCc1ccc(F)cc1 was read as PHOSPHO1 inh 49, HSF1 inhib 25, HSF1 activator 44, CHT inh inactive, CHT PAM inactive and Hep lipid drop -2.
Cc1cc(O)c(NC(=O)c2cc([N+](=O)[O-])ccc2Cl)cc1C was read as PHOSPHO1 inh 22, HSF1 inhib 99, HSF1 activator 100*, CHT inh inactive, CHT PAM inactive and Hep lipid drop -16.
Cc1ccc(N=c2c([N+](=O)[O-])nn(-c3ccc4c(c3)OCCO4)n2O)c(Cl)c1 was read as PHOSPHO1 inh 36, HSF1 inhib -63*, HSF1 activator -69, CHT inh inactive, CHT PAM inactive and Hep lipid drop -4.
For CCc1[nH]nc2c1C1(CCN(C(=O)OCc3ccccc3)CC1)C(C#N)=C(N)O2 the results were PHOSPHO1 inh 8, HSF1 inhib 7, HSF1 activator 55*, CHT inh inactive, CHT PAM inactive and Hep lipid drop -4.
Screening COc1ccc(OC)c(CNC(=O)Cc2c(C(=O)O)[nH]c3ccccc23)c1 returned PHOSPHO1 inh 11, HSF1 inhib -5, HSF1 activator 20, CHT inh inactive and CHT PAM inactive.
`CCCCn1c(-c2csc3c2CCC(C)C3)n[nH]c1=S` (configuration not stated) gave PHOSPHO1 inh 84*, HSF1 inhib 8, HSF1 activator 16, CHT inh inactive and CHT PAM inactive.
`COc1ccc(Nc2nccc(OC)c2C#N)cc1` gave PHOSPHO1 inh 16, HSF1 inhib -2, HSF1 activator -11, CHT inh inactive and CHT PAM inactive.
For COC(=O)c1ccccc1NC(=O)CSc1nnc(C(CO)NC(=O)c2ccccc2)n1C (configuration not stated) the results were PHOSPHO1 inh -12, HSF1 inhib -71*, HSF1 activator -77, CHT inh inactive, CHT PAM inactive and Hep lipid drop -11.
